Source: publication PMC5002266 (Nuclear medicine and biology, 2016)

Columns and labels:
[1] = test system: BALB/c nude mice bearing U87MG human glioma xenografts; assay: Biodistribution of 99mTc radiotracer in tumor-bearing mice; type: in vivo; conditions: BALB/c nude mice with U87MG xenografts, mean ± SD, n = 5
Outline: (§1)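 Female BALB/c nude mice (4–5 weeks, 16–20 g) carried U87MG cells (5 × 10^6, s.c. shoulder flank) and were used at a tumor volume of ~400 mm3 (~10 days). Each received ~0.1 MBq of 99mTc tracer (~2 ng HYNIC conjugate) in saline by tail vein. Five animals were killed per time point (5, 30, 60, 120 min p.i.). Organs were weighed and γ-counted as %ID/g, and tumor-to-background ratios were reported as mean ± SD.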

[2] = Metabolism; type: in vivo; conditions: athymic nude mice (n = 3); ~10 MBq tail vein; feces at 2 h p.i.; radio-HPLC
Outline: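 Athymic nude mice (n = 3) received ~10 MBq tracer i.v. Feces collected at 120 min p.i. were counted, suspended in 20% aqueous acetonitrile, vortexed ~5 min and centrifuged at 8,000 rpm. The supernatant was counted, filtered at 0.20 µm and run on radio-HPLC (C8, 1 mL/min; 25 mM NH4OAc pH 6.8/acetonitrile, isocratic 5 min then gradient to 60% acetonitrile at 20 min).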

[3] = test system: integrin αvβ3; assay: Monitoring αvβ3 expression by SPECT/CT in three tumor models; type: in vivo, athymic nu/nu mice; conditions: SPECT/CT of tumor-bearing athymic nude mice, ~50 MBq
Outline: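 Female athymic nu/nu mice (4–5 weeks) received 5 × 10^6 cells in 0.1 mL saline: U87MG and PC-3 into shoulder flanks, MDA-MB-435 into breast fat pads. At tumor sizes of 0.1–0.5 g, they were given tracer i.v. and imaged on a multi-pinhole (1.0 mm) SPECT/CT at 60 min p.i. under ~3.0% isoflurane. Tumor ROIs came from CT, and activity was converted via a γ-counter-calibrated standard curve to %ID/g, assuming ~1 g/cm3.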

[4] = Biodistribution of 99mTc radiotracer in tumor-bearing mice; type: in vivo, BALB/c nude mice; conditions: female, BALB/c nude, mouse, iv, 0.1 MBq, total radioactivity
Outline: as §1

[5] = feces at 2 h p.i.; ref [14]; cited from earlier work

[^99mTc(HYNIC-4P-RGD3)(tricine)(TPPTS)] (head to tail) [^99mTc-4P-RGD3]
Tumor/Blood ratio ([1]; 5 min p.i.): 1.23 ± 0.34 | Tumor/Liver ratio ([1]; 5 min p.i.): 0.55 ± 0.16 | Tumor/Lung ratio ([1]; 5 min p.i.): 0.69 ± 0.15 | Tumor/Muscle ratio ([1]; 5 min p.i.): 1.80 ± 0.48 | Tumor/Blood ratio ([1]; 30 min p.i.): 3.69 ± 0.48 | Tumor/Liver ratio ([1]; 30 min p.i.): 0.79 ± 0.11 | Tumor/Lung ratio ([1]; 30 min p.i.): 1.07 ± 0.13 | Tumor/Muscle ratio ([1]; 30 min p.i.): 2.29 ± 0.34 | Tumor/Blood ratio ([1]; 60 min p.i.): 6.21 ± 2.34 | Tumor/Liver ratio ([1]; 60 min p.i.): 0.87 ± 0.25 | Tumor/Lung ratio ([1]; 60 min p.i.): 1.08 ± 0.25 | Tumor/Muscle ratio ([1]; 60 min p.i.): 1.78 ± 0.69 | Tumor/Blood ratio ([1]; 120 min p.i.): 8.21 ± 1.71 | Tumor/Liver ratio ([1]; 120 min p.i.): 0.70 ± 0.19 | Tumor/Lung ratio ([1]; 120 min p.i.): 1.45 ± 0.22 | Tumor/Muscle ratio ([1]; 120 min p.i.): 2.79 ± 0.55 | Radiotracer remaining intact in the feces sample [2]: More than 95% | Ranking order of tumor uptake values among tumor models [3]: U87MG > MDA-MB-435 >> PC-3

N=C(N)NCCC[C@@H]1NC(=O)[C@H](CCCCNC(=O)CCOCCOCCOCCOCCNC(=O)CC[C@H](NC(=O)CCOCCOCCOCCOCCNC(=O)c2ccc(NN)nc2)C(=O)NCCOCCOCCOCCOCCC(=O)NCCCC[C@@H]2NC(=O)[C@@H](Cc3ccccc3)NC(=O)[C@H](CC(=O)O)NC(=O)CNC(=O)[C@H](CCCNC(=N)N)NC2=O)NC(=O)[C@@H](Cc2ccccc2)NC(=O)[C@H](CC(=O)O)NC(=O)CNC1=O [^99mTc-3P-RGD2, [^99mTc(HYNIC-3P-RGD2)(tricine)(TPPTS)], metal not drawn]
tissue uptake at 2 h ([4]; blood): 0.32 ± 0.06 %ID/g | tissue uptake at 0.5 h ([4]; brain): 0.41 ± 0.17 %ID/g | tissue uptake at 1 h ([4]; brain): 0.41 ± 0.05 %ID/g | tissue uptake at 2 h ([4]; brain): 0.23 ± 0.09 %ID/g | tissue uptake at 1 h ([4]; eyes): 2.57 ± 0.59 %ID/g | tissue uptake at 2 h ([4]; eyes): 2.12 ± 0.86 %ID/g | tissue uptake at 0.5 h ([4]; heart): 3.48 ± 0.45 %ID/g | tissue uptake at 1 h ([4]; heart): 3.13 ± 0.44 %ID/g | tissue uptake at 2 h ([4]; heart): 2.07 ± 0.75 %ID/g | tissue uptake at 0.5 h ([4]; intestine): 4.24 ± 1.54 %ID/g | tissue uptake at 1 h ([4]; intestine): 5.45 ± 1.47 %ID/g | tissue uptake at 2 h ([4]; intestine): 3.37 ± 1.32 %ID/g | tissue uptake at 0.5 h ([4]; kidneys): 32.9 ± 2.94 %ID/g | tissue uptake at 1 h ([4]; kidneys): 24.6 ± 3.59 %ID/g | tissue uptake at 2 h ([4]; kidneys): 19.1 ± 2.6 %ID/g | tissue uptake at 0.5 h ([4]; liver): 5.82 ± 0.79 %ID/g | tissue uptake at 1 h ([4]; liver): 4.83 ± 0.6 %ID/g | tissue uptake at 2 h ([4]; liver): 4.52 ± 0.76 %ID/g | tissue uptake at 0.5 h ([4]; lungs): 4.24 ± 0.87 %ID/g | tissue uptake at 1 h ([4]; lungs): 3.5 ± 1.01 %ID/g | tissue uptake at 2 h ([4]; lungs): 2.39 ± 0.71 %ID/g | tissue uptake at 0.5 h ([4]; muscle): 2.25 ± 0.48 %ID/g | tissue uptake at 1 h ([4]; muscle): 1.5 ± 0.49 %ID/g | tissue uptake at 2 h ([4]; muscle): 1.23 ± 0.21 %ID/g | tissue uptake at 0.5 h ([4]; spleen): 5.03 ± 0.45 %ID/g | tissue uptake at 1 h ([4]; spleen): 4.02 ± 0.7 %ID/g | tissue uptake at 2 h ([4]; spleen): 3.8 ± 0.5 %ID/g | tissue to tissue ratio at 0.5 h ([4]; tumor / blood): 4.33 ± 0.12 | tissue to tissue ratio at 1 h ([4]; tumor / blood): 5.86 ± 2.21 | tissue to tissue ratio at 2 h ([4]; tumor / blood): 12 ± 3.62 | tissue to tissue ratio at 0.5 h ([4]; tumor / liver): 1.16 ± 0.54 | tissue to tissue ratio at 1 h ([4]; tumor / liver): 1.1 ± 0.54 | tissue to tissue ratio at 2 h ([4]; tumor / liver): 0.84 ± 0.1 | tissue to tissue ratio at 0.5 h ([4]; tumor / lung): 1.52 ± 0.74 | tissue to tissue ratio at 1 h ([4]; tumor / lung): 1.33 ± 0.52 | tissue to tissue ratio at 2 h ([4]; tumor / lung): 1.74 ± 0.63 | tissue to tissue ratio at 0.5 h ([4]; tumor / muscle): 1.85 ± 1.38 | tissue to tissue ratio at 1 h ([4]; tumor / muscle): 2.25 ± 1.56 | tissue to tissue ratio at 2 h ([4]; tumor / muscle): 3.09 ± 0.4 | tissue uptake at 0.5 h ([4]; tumor): 6.77 ± 1.3 %ID/g | tissue uptake at 1 h ([4]; tumor): 4.62 ± 0.57 %ID/g | tissue uptake at 2 h ([4]; tumor): 3.93 ± 0.63 %ID/g | tissue uptake at 0.5 h ([4]; whole blood): 1.54 ± 0.14 %ID/g | tissue uptake at 1 h ([4]; whole blood): 0.87 ± 0.1 %ID/g | Radiotracer remaining intact in the feces samples [5]: 70%
